The results in this text go back to ChEMBL document CHEMBL4765352, “Discovery of AdipoRon analogues as novel AMPK activators without inhibiting mitochondrial complex I” (Eur J Med Chem, 2020).

Data set [1] can be described thus: Induction of glucose consumption in mouse C2C12 cells at 10 uM measured after 12 hrs by glucose oxidase method (reference value: 100 %). The class given is functional. The essentials:
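Differentiated C2C12 myotubes were switched to DMEM containing 2.75 g/L glucose and treated for 12 h at 37 °C, with cell-free blank wells as reference. Glucose left in the medium was measured by the GOD-POD method at 570 nm. Consumption was derived by subtraction and expressed as percentage of the DMSO group.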

The test system of data set [2] is C2C12. Description: Activation of AMPK in mouse C2C12 cells assessed as increase in ACC phosphorylation measured after 2 hrs by Western blotting analysis. In kind it is cell-based. The following applies: filed as activator, dose 0.1-20 µM. A digest of the protocol: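 C2C12 myoblasts differentiated in DMEM with 2% horse serum for 5-7 days until myotubes formed. Treated for 2 h, either at 10 μM or across a concentration range, or at 10 μM over a time course. RIPA lysates (~30 µg protein) blotted for p-AMPK/AMPK and p-ACC/ACC, detected by ECL. The p-AMPK/AMPK ratio is expressed as fold of the DMSO vehicle.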
(A western blot detects proteins with antibodies after separation by electrophoresis.)

For data set [3], the system named is Huh-7. Description: Activation of AMPK in human HuH-7 cells assessed as increase in AMPK phosphorylation at 1 to 20 uM measured after 2 to 12 hrs by Western blotting analysis. In kind it is cell-based. The settings on record: filed as activator, dose 1-20 µM, time 2-12 hrs. A digest of the protocol:
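HepG2 and HuH-7 cells in medium with 10% FBS and penicillin/streptomycin at 37 °C, 5% CO₂. Treated with a range of concentrations for 2 h, or with 10 μM over a time course. Cells lysed in RIPA buffer with protease/phosphatase inhibitors; ~30 µg protein per lane blotted for p-AMPK, AMPK, p-ACC, ACC, with GAPDH or β-actin as loading control. Detected by ECL.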

For data set [4], the species on record is Homo sapiens. Description: Activation of AMPK alpha1/beta1/gamma1 (unknown origin).
For data set [5], the species on record is Homo sapiens. In words: Activation of AMPK alpha2/beta2/gamma1 (unknown origin).
A short description of data set [6]: Inhibition of bovine heart mitochondrial complex 1 at 5 to 20 uM measured every minute for 2 hrs by microplate reader based assay. The class given is tissue-based, Bos taurus. The settings on record: cattle, dose 5-20 µM. A digest of the protocol:
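Bovine heart mitochondria in detergent were captured on a complex I antibody-coated plate for 2 h at room temperature. Phospholipids were added, then complex I solution with compound, rotenone control or DMSO. NADH oxidation was followed as the fall in A340, read every minute for at least 2 h at 30 °C.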

The test system of data set [7] is C2C12. Description: Activation of AMPK in mouse C2C12 cells with SiRNA-induced LKB1 knock down assessed as increase in ACC phosphorylation. In kind it is cell-based.
The subject of data set [8] is BEAS-2B. In words: Activation of AMPK in human BEAS-2B cells harboring wild type LKB1. The class given is cell-based. The settings on record: filed as activator.
In data set [9] the test system is C2C12. Description: Cytotoxicity against mouse C2C12 cells assessed as reduction in cell viability at 5 to 20 uM incubated for 24 to 72 hrs by MTT assay. In kind it is cell-based. The settings on record: c2c12, 20 µM, dose lower 5 µM, time lower 24 hrs, dose upper 20 µM, time upper 72 hrs. A digest of the protocol:
(§1)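 MTT viability assay in C2C12, HepG2 and A549 cells. Exposure was 24 h or 72 h for C2C12 and 72 h for HepG2 and A549. Three replicates per group, compared with the 0 μM group by Student's t test.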

Data set [10] deals with A549. In words: Cytotoxicity against human A549 cells assessed as reduction in cell viability at 5 to 20 uM incubated for 72 hrs by MTT assay. The class given is cell-based. The following applies: a549, 72 h, dose 5-20 µM. The essentials: as §1
On the technique in general: Formazan colour is commonly taken as a measure of viable cells.

Data set [11] deals with HepG2. Description: Cytotoxicity against human HepG2 cells assessed as reduction in cell viability at 10 to 20 uM incubated for 72 hrs by MTT assay. The class given is cell-based. The following applies: hepg2, 72 h, dose 10-20 µM. The essentials: as §1
Data set [12] in a line: Metabolic stability in ICR/CD-1 mouse liver microsomes assessed as compound remaining preincubated for 5 mins followed by NADPH addition and measured up to 45 mins by LC/MS analysis. The class given is ADME, Microsome. The following applies: time 50 min, read-out: Stabilty. The essentials: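 Compound was preincubated with mouse (ICR/CD-1) or human liver microsomes in potassium phosphate buffer at 37 °C for 5 min, then NADPH was added to start the reaction. Samples were quenched with acetonitrile containing tolbutamide internal standard at 0, 5, 15, 30 and 45 min. Parent compound measured by LC/MS; ketanserin served as control.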
In general terms: Liver microsomes are vesicles of endoplasmic reticulum, rich in cytochrome P450 enzymes.

The nature of data set [13]: Metabolic stability in ICR/CD-1 mouse liver microsomes assessed as intrinsic clearance preincubated for 5 mins followed by NADPH addition and measured up to 45 mins by LC/MS analysis. In kind it is ADME, Microsome. The settings on record: time 50 min, read-out: CLH. A digest of the protocol:
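Compound and liver microsomes in preheated potassium phosphate buffer, held at 37 °C for 5 min. Reaction started with NADPH and stopped at 0, 5, 15, 30 and 45 min with acetonitrile containing tolbutamide internal standard. Samples centrifuged at 6000 rpm for 15 min, supernatant analysed by LC/MS. Ketanserin run as assay control. Performed by a contract lab.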

For data set [14], the species on record is Mus musculus. In words: Improvement in lipid homeostasis in db/db mouse assessed as effect on serum triglyceride level. The class given is functional, organism-based.
A short description of data set [15]: Toxicity in C57BL/6 mouse assessed as change in gross morphology of heart at 50 to 200 mg/kg, ig administered for 4 weeks. The class given is organism-based. The settings on record: in vivo, po, 672 h, dose 50-200 mg/kg. The essentials:
(§2)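 Male C57BL/6 mice (6 per group) given 50, 100 or 200 mg/kg intragastrically daily for 4 weeks. Saline-perfused hearts were weighed and examined for gross morphology, with representative hearts chosen by similar body weight. Heart weight was expressed relative to body weight and to tibia length.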

A short description of data set [16]: Toxicity in C57BL/6 mouse assessed as change in heart weight/body weight ratio at 50 to 200 mg/kg, ig administered for 4 weeks. In kind it is organism-based. The settings on record: in vivo, po, 672 h, dose 50-200 mg/kg. A digest of the protocol: as §2
Data set [17] is described as follows: Induction of cardiac hypertrophy in db/db mouse at 100 mg/kg, ig administered for 10 weeks. The class given is organism-based. The following applies: in vivo, po, 1680 h.
Data set [18] concerns Mus musculus. Description: Activation of AMPK in normal lean C57BL/6 mouse assessed as increase in phosphorylated ACC level in heart tissue at 100 mg/kg, ig administered for 4 weeks by Western blot analysis. The class given is functional, organism-based. A digest of the protocol: (§3)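 Male C57BL/6 mice, 9 weeks old, dosed intragastrically once daily for 4 weeks alongside vehicle controls. Heart and skeletal muscle were homogenized in RIPA buffer with protease/phosphatase inhibitors and centrifuged at 10,600 g for 20 min. About 30 µg protein was blotted for p-AMPK and p-ACC and detected by ECL.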

Data set [19] relates to Mus musculus. Description: Activation of AMPK in normal lean C57BL/6 mouse assessed as increase in phosphorylated ACC level in skeletal muscle at 100 mg/kg, ig administered for 4 weeks by Western blot analysis. In kind it is functional, organism-based. The following applies: Skeletal muscle tissue. The essentials:
as §3

In data set [20] the test system is H9c2. Description: Activation of AMPK in rat H9C2 cells assessed as increase in phosphorylation of AMPK at 1 to 20 uM incubated for 1 to 24 hrs by Western blot analysis. The class given is cell-based. The following applies: dose 1-20 µM, time 1-24 hrs. The essentials:
(§4)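 Rat cardiac H9C2 cells treated with a concentration range for 2 h or 4 h, or with 10 μM over a time course. Lysates blotted for phosphorylated and total AMPK and ACC, detected by ECL.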

In data set [21] the test system is H9c2. In words: Activation of AMPK in rat H9C2 cells assessed as increase in phosphorylation of ACC at 1 to 20 uM incubated for 1 to 24 hrs by Western blot analysis. In kind it is cell-based. The settings on record: dose 1-20 µM, time 1-24 hrs. The essentials: as §4

Structures are written as SMILES. The source made the active and inactive calls. The rule behind the calls is not given here.

In the case of `CC(C)(Oc1ccc(Cl)cc1)C(=O)Nc1ccc(OCc2ccc(C#N)cc2)cc1`, the Activity in [1] was 151.8%; in [2], “Dose-dependent effect”; in [9], “Non-Toxic”; in data set [10], “Non-Toxic”; in [11], “Toxic”; in [15], “Non-Toxic”. Also, the Activity result in [16] and in data set [17] was “Non-Toxic” throughout. Further, the result in data set [3], in data set [8] and in data set [19] was Active. In addition, the result in data set [4], in data set [5], in data set [7], in [14], in data set [18] and in data set [20] was inactive. Besides, the outcome in data set [21] was inactive. Besides, the “inhibition (INH)” value in data set [6] is given as “Not Active”. Moreover, the remaining at 0.75 h in [12] came out at 39%. For the same molecule, in [13], the CLint scaled amounted to 152 mL/min/kg.
